Measured values taken from ChEMBL document CHEMBL1255501, “Heteroresistance of Cryptococcus gattii to fluconazole” (2010).

Key:
[1] = system: Cryptococcus gattii species complex; experiment: Antimicrobial activity against Cryptococcus gattii serotype B isolate NIH771 assessed as heteroresistant isolates at 2 ug/ml; type: functional, Cryptococcus bacillisporus
Summary of the method: (§1)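 Population analysis: cells suspended in sterile saline at 1 × 10³ to 4 × 10³ CFU/ml and plated on plain YPD agar or YPD agar with various fluconazole concentrations. Plates incubated at 30°C for 72 h. The resistant subpopulation at each concentration is recorded as a percentage of the population.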

[2] = system: Cryptococcus gattii species complex; experiment: Antimicrobial activity against Cryptococcus gattii serotype B isolate RB22 assessed as heteroresistant isolates at 2 ug/ml; type: functional, Cryptococcus bacillisporus
Summary of the method: (§2)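 Population analysis: saline cell suspensions (1 × 103 to 4 × 10^3 CFU/ml) plated on plain YPD agar or YPD agar with various fluconazole concentrations; growth recorded after 72 h at 30°C; percentage of resistant subpopulation at each drug level calculated relative to drug-free plate growth.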

[3] = system: Cryptococcus bacillisporus; experiment: Antimicrobial activity against Cryptococcus gattii serotype C isolate NIH191 assessed as heteroresistant isolates at 2 ug/ml; type: functional; summary of the method: as §2
[4] = system: Cryptococcus gattii species complex; experiment: Antimicrobial activity against Cryptococcus gattii serotype C isolate NIH298 assessed as heteroresistant isolates at 2 ug/ml; type: functional, Cryptococcus bacillisporus
Summary of the method: (§3)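 Cell suspensions of 1 × 10^3 to 4 × 10^3 CFU/ml were made in sterile saline and plated on plain YPD agar or YPD agar with various fluconazole concentrations. Plates were incubated at 30°C for 72 h, and the percentage of resistant subpopulation emerging was recorded.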

[5] = system: Cryptococcus gattii species complex; experiment: Antimicrobial activity against Cryptococcus gattii serotype B isolate NIH412 assessed as heteroresistant isolates at 4 ug/ml; type: functional, Cryptococcus bacillisporus; summary of the method: as §1
[6] = system: Cryptococcus gattii species complex; experiment: Antimicrobial activity against Cryptococcus gattii serotype B isolate NIH184 assessed as heteroresistant isolates at 4 ug/ml; type: functional, Cryptococcus bacillisporus; summary of the method: as §1
[7] = system: Cryptococcus gattii species complex; experiment: Antimicrobial activity against Cryptococcus gattii serotype B isolate NIH367 assessed as heteroresistant isolates at 4 ug/ml; type: functional, Cryptococcus bacillisporus; summary of the method: as §1
[8] = system: Cryptococcus gattii species complex; experiment: Antimicrobial activity against Cryptococcus gattii serotype B isolate NIH771 assessed as heteroresistant isolates at 4 ug/ml; type: functional, Cryptococcus bacillisporus; summary of the method: as §2
[9] = system: Cryptococcus gattii species complex; experiment: Antimicrobial activity against Cryptococcus gattii serotype B isolate RB3 assessed as heteroresistant isolates at 4 ug/ml; type: functional, Cryptococcus bacillisporus; summary of the method: as §2
[10] = system: Cryptococcus gattii species complex; experiment: Antimicrobial activity against Cryptococcus gattii serotype C isolate H0058-1-2023 assessed as heteroresistant isolates at 4 ug/ml; type: functional, Cryptococcus bacillisporus; summary of the method: as §2
[11] = system: Cryptococcus gattii species complex; experiment: Antimicrobial activity against Cryptococcus gattii serotype B isolate RB-14 assessed as concentration required for heteroresistance; type: functional, Cryptococcus bacillisporus
[12] = system: Cryptococcus gattii species complex; experiment: Antimicrobial activity against Cryptococcus gattii serotype B isolate RAM-002 assessed as concentration required for heteroresistance; type: functional, Cryptococcus bacillisporus
[13] = system: Cryptococcus gattii species complex; experiment: Antimicrobial activity against Cryptococcus gattii serotype B isolate B5788 assessed as concentration required for heteroresistance; type: functional, Cryptococcus bacillisporus
Summary of the method: (§4)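 Fluconazole spot test: 10-fold serial dilutions of each single-colony-purified strain spotted on YPD agar alone and YPD agar with fluconazole at 4 to 128 μg/ml. The level of heteroresistance to fluconazole (LHF) is the lowest drug concentration at which minor resistant subpopulations emerge within the spot.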

[14] = system: Cryptococcus gattii species complex; experiment: Antimicrobial activity against Cryptococcus gattii serotype C isolate NIH139 assessed as concentration required for heteroresistance; type: functional, Cryptococcus bacillisporus
[15] = system: Cryptococcus gattii species complex; experiment: Antimicrobial activity against Cryptococcus gattii serotype C isolate NIH178 assessed as concentration required for heteroresistance; type: functional, Cryptococcus bacillisporus
[16] = system: Cryptococcus bacillisporus; experiment: Antimicrobial activity against Cryptococcus gattii serotype C isolate NIH191 assessed as concentration required for heteroresistance; type: functional
[17] = system: Cryptococcus gattii species complex; experiment: Antimicrobial activity against Cryptococcus gattii serotype C isolate NIH298 assessed as concentration required for heteroresistance; type: functional, Cryptococcus bacillisporus
Summary of the method: (§5)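 […] on YPD agar at 4 to 128 μg/ml. The lowest drug concentration at which minor resistant subpopulations emerged within the patch was scored as the strain's level of heteroresistance.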

[18] = system: Cryptococcus gattii species complex; experiment: Antimicrobial activity against Cryptococcus gattii serotype C isolate H0058-1-78 assessed as concentration required for heteroresistance; type: functional, Cryptococcus bacillisporus
[19] = system: Cryptococcus gattii species complex; experiment: Antimicrobial activity against Cryptococcus gattii serotype C isolate H0058-1-818 assessed as concentration required for heteroresistance; type: functional, Cryptococcus bacillisporus
[20] = system: Cryptococcus gattii species complex; experiment: Antimicrobial activity against Cryptococcus gattii serotype C isolate H0058-1-1875 assessed as concentration required for heteroresistance; type: functional, Cryptococcus bacillisporus
[21] = system: Cryptococcus gattii species complex; experiment: Antimicrobial activity against Cryptococcus gattii serotype B isolate NIH412 assessed as heteroresistant isolates at 2 ug/ml; type: functional, Cryptococcus bacillisporus; summary of the method: as §1
[22] = system: Cryptococcus gattii species complex; experiment: Antimicrobial activity against Cryptococcus gattii serotype B isolate NIH535 assessed as heteroresistant isolates at 2 ug/ml; type: functional, Cryptococcus bacillisporus; summary of the method: as §1
[23] = system: Cryptococcus gattii species complex; experiment: Antimicrobial activity against Cryptococcus gattii serotype B isolate NIH189 assessed as heteroresistant isolates at 2 ug/ml; type: functional, Cryptococcus bacillisporus; summary of the method: as §1
[24] = system: Cryptococcus deuterogattii; experiment: Antimicrobial activity against Cryptococcus gattii serotype B isolate NIH444 assessed as concentration required for heteroresistance; type: functional, Cryptococcus bacillisporus; summary of the method: as §4
[25] = system: Cryptococcus gattii species complex; experiment: Antimicrobial activity against Cryptococcus gattii serotype B isolate NIH744 assessed as concentration required for heteroresistance; type: functional, Cryptococcus bacillisporus; summary of the method: as §4
[26] = system: Cryptococcus gattii species complex; experiment: Antimicrobial activity against Cryptococcus gattii serotype B isolate NIH189 assessed as concentration required for heteroresistance; type: functional, Cryptococcus bacillisporus; summary of the method: as §4
[27] = system: Cryptococcus gattii species complex; experiment: Antimicrobial activity against Cryptococcus gattii serotype B isolate NIH767 assessed as concentration required for heteroresistance; type: functional, Cryptococcus bacillisporus; summary of the method: as §4
[28] = system: Cryptococcus gattii species complex; experiment: Antimicrobial activity against Cryptococcus gattii serotype B isolate NIH771 assessed as concentration required for heteroresistance; type: functional, Cryptococcus bacillisporus; summary of the method: as §4
[29] = system: Cryptococcus gattii species complex; experiment: Antimicrobial activity against Cryptococcus gattii serotype B isolate NIH409 assessed as concentration required for heteroresistance; type: functional, Cryptococcus bacillisporus; summary of the method: as §4
[30] = system: Cryptococcus gattii species complex; experiment: Antimicrobial activity against Cryptococcus gattii serotype C isolate NIH403 assessed as concentration required for heteroresistance; type: functional, Cryptococcus bacillisporus; summary of the method: as §5
[31] = system: Cryptococcus gattii species complex; experiment: Antimicrobial activity against Cryptococcus gattii serotype B isolate NIH76 assessed as concentration required for heteroresistance; type: functional, Cryptococcus bacillisporus; summary of the method: as §4
[32] = system: Cryptococcus bacillisporus; experiment: Antimicrobial activity against Cryptococcus gattii serotype C isolate NIH191 assessed as heteroresistant isolates at 16 ug/ml; type: functional; summary of the method: as §2
[33] = system: Cryptococcus gattii species complex; experiment: Antimicrobial activity against Cryptococcus gattii serotype C isolate H0058-1-1941 assessed as heteroresistant isolates at 16 ug/ml; type: functional, Cryptococcus bacillisporus; summary of the method: as §2
[34] = system: Cryptococcus gattii species complex; experiment: Antimicrobial activity against Cryptococcus gattii serotype B isolate RAM15 assessed as heteroresistant isolates at 32 ug/ml; type: functional, Cryptococcus bacillisporus; summary of the method: as §2
[35] = system: Cryptococcus gattii species complex; experiment: Antimicrobial activity against Cryptococcus gattii serotype C isolate NIH18 assessed as heteroresistant isolates at 32 ug/ml; type: functional, Cryptococcus bacillisporus, serotype B isolate  NIH18; summary of the method: as §2
[36] = system: Cryptococcus gattii species complex; experiment: Antimicrobial activity against Cryptococcus gattii serotype C isolate H0058-1-78 assessed as heteroresistant isolates at 32 ug/ml; type: functional, Cryptococcus bacillisporus; summary of the method: as §2
[37] = system: Cryptococcus gattii species complex; experiment: Antimicrobial activity against Cryptococcus gattii serotype C isolate NIH298 assessed as heteroresistant isolates at 4 ug/ml; type: functional, Cryptococcus bacillisporus; summary of the method: as §3
[38] = system: Cryptococcus gattii species complex; experiment: Antimicrobial activity against Cryptococcus gattii serotype B isolate NIH198 assessed as heteroresistant isolates at 8 ug/ml; type: functional, Cryptococcus bacillisporus; summary of the method: as §1
[39] = system: Cryptococcus deuterogattii; experiment: Antimicrobial activity against Cryptococcus gattii serotype B isolate NIH444 assessed as heteroresistant isolates at 8 ug/ml; type: functional, Cryptococcus bacillisporus; summary of the method: as §1
[40] = system: Cryptococcus gattii species complex; experiment: Antimicrobial activity against Cryptococcus gattii serotype B isolate NIH189 assessed as heteroresistant isolates at 8 ug/ml; type: functional, Cryptococcus bacillisporus; summary of the method: as §1
[41] = system: Cryptococcus deuterogattii; experiment: Antimicrobial activity against Cryptococcus gattii serotype B isolate NIH444 assessed as heteroresistant isolates at 16 ug/ml; type: functional, Cryptococcus bacillisporus; summary of the method: as §1
[42] = system: Cryptococcus gattii species complex; experiment: Antimicrobial activity against Cryptococcus gattii serotype B isolate NIH189 assessed as heteroresistant isolates at 16 ug/ml; type: functional, Cryptococcus bacillisporus; summary of the method: as §1
[43] = system: Cryptococcus gattii species complex; experiment: Antimicrobial activity against Cryptococcus gattii serotype B isolate RAM15 assessed as heteroresistant isolates at 16 ug/ml; type: functional, Cryptococcus bacillisporus; summary of the method: as §2

Which results are given for `OC(Cn1cncn1)(Cn1cncn1)c1ccc(F)cc1F` [FLUCONAZOLE]?
Activity [1]: 100%; Activity [2]: 100%; Activity [3]: 100%; Activity [4]: 100%; Activity [5]: 0.07%; Activity [6]: 100%; Activity [7]: 100%; Activity [8]: 100%; Activity [9]: 100%; Activity [10]: 100%; Activity [11]: 32 µg/mL; Activity [12]: 32 µg/mL; Activity [13]: 8 µg/mL; Activity [14]: 32 µg/mL; Activity [15]: 32 µg/mL; Activity [16]: 32 µg/mL; Activity [17]: 32 µg/mL; Activity [18]: 32 µg/mL; Activity [19]: 32 µg/mL; Activity [20]: 32 µg/mL; Activity [21]: 100%; Activity [22]: 100%; Activity [23]: 100%; Activity [24]: 32 µg/mL; Activity [25]: 32 µg/mL; Activity [26]: 16 µg/mL; Activity [27]: 32 µg/mL; Activity [28]: 32 µg/mL; Activity [29]: 32 µg/mL; Activity [30]: 16 µg/mL; Activity [31]: 32 µg/mL; Activity [32]: 100%; Activity [33]: 100%; Activity [34]: 10%; Activity [35]: 0.44%; Activity [36]: 2.3%; Activity [37]: 100%; Activity [38]: 100%; Activity [39]: 100%; Activity [40]: 100%; Activity [41]: 100%; Activity [42]: 0.7%; Activity [43]: 100%
